Test results from ChEMBL document CHEMBL5620388, “Quinolone analogues of benzothiazinone: Synthesis, antitubercular structure-activity relationship and ADME profiling” (Eur J Med Chem, 2023).
In brackets after ≈: the same amount, converted by molar mass.

Key:
Type in all cases: functional
[1] = test system: Mycobacterium tuberculosis; experiment: Antitubercular activity against Mycobacterium tuberculosis harboring DprE1 C387S mutant assessed as reduction in bacterial growth incubated for 14 days; conditions: time 14 day
In short: (§1)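 Strains were H37Rv, the fluoroquinolone-resistant GyrA G88C mutant, and the dprE1 P116S and C387S mutants. All were cultured in standard Middlebrook 7H9 with ADC supplement.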

[2] = test system: Mycobacterium tuberculosis; experiment: Antitubercular activity against moxifloxacin-resistant Mycobacterium tuberculosis assessed as reduction in bacterial growth incubated for 14 days; conditions: 336 h, time 14 day; in short: as §1
[3] = test system: Mycobacterium tuberculosis; experiment: Antitubercular activity against Mycobacterium tuberculosis harboring DprE1 p116S mutant assessed as reduction in bacterial growth incubated for 14 days; conditions: time 14 day; in short: as §1

| SMILES | MIC90 [1] [µM] | MIC90 [2] [µM] | MIC90 [3] [µM] |
| --- | --- | --- | --- |
| O=C(NCCc1ccc(C(F)(F)F)cc1)c1c[nH]c2c([N+](=O)[O-])cc(C(F)(F)F)cc2c1=O | 54.2 (≈ 25.7 µg/mL) | 0.9 (≈ 0.426 µg/mL) | 0.5 (≈ 0.237 µg/mL) |
| O=C(NCCc1ccc(F)cc1)c1c[nH]c2c([N+](=O)[O-])cc(C(F)(F)F)cc2c1=O | >62 | 1.9 (≈ 0.804 µg/mL) | 1 (≈ 0.423 µg/mL) |
| O=C(NCCc1ccc(Cl)cc1)c1c[nH]c2c([N+](=O)[O-])cc(C(F)(F)F)cc2c1=O | 44.8 (≈ 19.7 µg/mL) | 1.9 (≈ 0.836 µg/mL) | 17 (≈ 7.48 µg/mL) |
| NNC(=O)c1ccncc1 [ISONIAZID] | 3.3 (≈ 0.453 µg/mL) | 3.6 (≈ 0.494 µg/mL) | 2 (≈ 0.274 µg/mL) |
| COc1c(N2C[C@@H]3CCCN[C@@H]3C2)c(F)cc2c(=O)c(C(=O)O)cn(C3CC3)c12 [MOXIFLOXACIN] | 0.05 (≈ 0.0201 µg/mL) | 6.3 (≈ 2.53 µg/mL) | 0.1 (≈ 0.0401 µg/mL) |
